The text below walks through data of paper PMC6245472 (Molecules, 2008).

Test [1] deals with Plasmodium falciparum K1 strain (CQ-resistant). The test is described as follows: P. falciparum in vitro parasite growth inhibition. The class given is cell-based. The following applies: for RI (K1/3D7) Resistance Index: ratio of K1 and 3D7 IC50. Summed up: (§1)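 Asynchronous culture (65–75% rings, 0.5% parasitemia, 2.5% hematocrit) in RPMI 1640/0.5% Albumax II/5 µM hypoxanthine. Triplicate 3-fold dilutions, 10.0–0.0412 µg/mL, DMSO ≤0.01% final. 37 °C, 5% CO2, 24 h, then [3H]hypoxanthine 0.2 µCi/well for a further 24 h. Plates frozen, harvested, scintillation-counted. IC50 curve-fitted, mean of independent experiments. SI = KB IC50 (72 h, Alamar Blue)/parasite IC50. RI from K1 and 3D7 IC50s.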

In test [2] the test system is Plasmodium falciparum 3D7 strain (CQ-sensitive). Nature of the test: P. falciparum in vitro parasite growth inhibition. The format is cell-based. An outline of the steps:
as §1

Turning to `CCN(CC)CCCC(C)Nc1ccnc2cc(Cl)ccc12` (stereo not drawn) [CQ, Chloroquine diphosphate], in test [1] ((KB IC50)/(K1 IC50)), the “SI K1 Selectivity Index” value was found to be 161. The half-maximal inhibitory concentration (IC50) was determined as 682 nM in test [1] (Plasmodium falciparum, K1, read-out: K1 IC50) and 13.5 nM in test [2] (Plasmodium falciparum, 3D7, read-out: 3D7 IC50). Also, the “RI (K1/3D7) Resistance Index” value was determined as 50.52 in test [1] and 50 in test [1] (listed as chloroquine). In addition, in test [2] ((KB IC50)/(3D7 IC50)), the “SI 3D7 Selectivity Index” value is 8150.
